Laboratory results published in ChEMBL document CHEMBL1125416, “Synthesis and antiulcer activity of novel 5-(2-ethenyl substituted)-3(2H)-furanones” (1992).

Experiments:
[1] = system: Rattus norvegicus; assay: Inhibitory activity against ethanol-induced lesions, which was administered after 1 hr of oral dosing in pylorus-ligated rat model.; format: functional
[2] = species on record: Rattus norvegicus; assay: Effective dose that inhibits formation of induced gastric lesions.; format: functional; conditions: Stomach
In short: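 Male Sprague-Dawley rats (180–210 g), fasted 18–24 h with water allowed, dosed orally 1 h before absolute ethanol (1 mL/rat po) and killed 1 h later. Lesions scored blind by size (mm²) and number, expressed as % inhibition versus vehicle mean. Groups of ≥10 rats; Dunnett's test (p < 0.01).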

[3] = system: Rattus norvegicus; assay: Inhibitory activity In the indomethacin model at a dose of 120 mg/kg perorally; format: functional; conditions: route oral
In short: (§1)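 In male Sprague-Dawley rats (120–170 g) fasted 18 h with water ad libitum, oral test compound was given 30 min before indomethacin (20 mg/kg po). Rats killed by cervical dislocation 4 h later; stomachs opened along the greater curvature, rinsed, and lesions graded by size and number. Percent inhibition versus control, ≥10 rats per group.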

[4] = system: Rattus norvegicus; assay: Evaluated for the duration of cytoprotective effect, in Ethanol-Necrosis model, that causes inhibition of ulceration. Absolute ethanol was administered at 8 hr after dosing; format: functional; parameters: concentration or dose not given beside the values
In short: (§2)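 Male Sprague-Dawley rats (180–210 g), fasted 18–24 h with water available, dosed orally with drug or vehicle 4, 6 or 8 h before absolute ethanol (1 mL per rat po). Rats killed 1 h after ethanol, stomachs kept moist with saline and scored blind by ulcer size (mm²) and number per size class. Percent inhibition is taken against the vehicle group mean score.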

[5] = system: Rattus norvegicus; assay: Inhibitory activity in acidified aspirin model at a dose of 50 mg/kg perorally; format: functional; conditions: route oral
In short: (§3)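 Male Sprague-Dawley rats (120–180 g), fasted 18–24 h with water ad libitum. Compound or vehicle given po (10 mL/kg) 30 min before acidified aspirin (aspirin powder in 0.35 M HCl, 5 mL/kg po). Stomachs excised 5 h after aspirin and graded by ulcer size and number. Percent inhibition versus vehicle, ≥10 rats per group.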

[6] = system: Rattus norvegicus; assay: Inhibition against ethanol-induced lesions which was administered after 1 hr at a oral dosing of 25 mg/kg in pylorus-ligated rat model; format: functional
[7] = system: Rattus norvegicus; assay: Evaluated for the duration of cytoprotective effect, in Ethanol-Necrosis model, that causes inhibition of ulceration. Absolute ethanol was administered at 4 hr after dosing; format: functional; parameters: concentration or dose not given beside the values; in short: as §2
[8] = system: Rattus norvegicus; assay: Inhibition against ethanol-induced lesions which was administered after 1 hr at a oral dosing of 10 mg/kg in pylorus-ligated rat model; format: functional
[9] = system: Rattus norvegicus; assay: Inhibitory activity In acidified aspirin model at a dose of 16 mg/kg perorally; format: functional; conditions: route oral; in short: as §3
[10] = system: Rattus norvegicus; assay: Inhibitory activity in the indomethacin model at a dose of 40 mg/kg perorally; format: functional; conditions: route oral; in short: as §1
[11] = system: Rattus norvegicus; assay: Inhibitory activity In acidified aspirin model at a dose of 40 mg/kg perorally; format: functional; conditions: route oral; in short: as §3
[12] = system: Rattus norvegicus; assay: Inhibitory activity In the indomethacin model at a dose of 111 mg/kg perorally; format: functional; conditions: route oral; in short: as §1
[13] = system: Rattus norvegicus; assay: Compound was evaluated for the duration of cytoprotective effect, in Ethanol-Necrosis model, that causes inhibition of ulceration. Absolute ethanol was administered at 6 hr after dosing; format: functional; in short: as §2
[14] = system: Rattus norvegicus; assay: Compound was tested for inhibition against ethanol-induced lesions which was administered after 1 hr of oral dosing in rat ethanol-necrosis model
[15] = system: Rattus norvegicus; assay: Compound was tested for inhibition against ethanol-induced lesions which was administered after 1 hr of at a oral dosing of 25 mg/kg in pylorus-ligated rat model; format: functional
[16] = species on record: Rattus norvegicus; assay: Inhibitory activity In acidified aspirin model; format: functional; in short: as §3
[17] = species on record: Rattus norvegicus; assay: Inhibitory activity In the indomethacin model.; format: functional; in short: as §1
[18] = system: Rattus norvegicus; assay: Compound was evaluated for the duration of cytoprotective effect, in Ethanol-Necrosis model, that causes inhibition of ulceration. Absolute ethanol was administered at 8 hr after dosing; format: functional; in short: as §2

SMILES: CC1(C)OC(/C=C/c2ccc(C#N)cc2)=CC1=O
- ED50 [1]: 12 mg/kg
- ED50 [2]: 50 mg/kg
- inhibition in vivo at 120 mg/kg [3]: 70%
- Inhibition [4]: 66%
- inhibition in vivo at 50 mg/kg [5]: 23%

SMILES: CC1(C)OC(/C=C/c2ccc(C(F)(F)F)cc2)=CC1=O
- inhibition in vivo at 25 mg/kg [6]: 30%

SMILES: CSc1ccc(/C=C/C2=CC(=O)C(C)(C)O2)cc1
- inhibition in vivo at 25 mg/kg [6]: 5%

SMILES: CC1(c2ccccc2)OC(/C=C/c2ccccn2)=CC1=O (configuration not stated)
- ED50 [1]: 5 mg/kg
- ED50 [2]: 40 mg/kg
- Inhibition [7]: 28%

SMILES: CC1(C)OC(/C=C/c2cc3ccccc3s2)=CC1=O
- inhibition in vivo at 10 mg/kg [8]: 17%

SMILES: CC1(C)OC(/C=C/c2ccoc2)=CC1=O
- inhibition in vivo at 10 mg/kg [8]: 32%

SMILES: CC1(c2ccccc2)OC(/C=C/c2cccnc2)=CC1=O (configuration not stated)
- inhibition in vivo at 10 mg/kg [8]: 44%

SMILES: CC1(C)OC(/C=C/c2ccsc2)=CC1=O
- ED50 [1]: 4 mg/kg
- ED50 [2]: 16 mg/kg
- inhibition in vivo at 16 mg/kg [9]: 0%
- inhibition in vivo at 40 mg/kg [10]: 65%
- Inhibition [4]: 62%

SMILES: CC1(C)OC(c2ccc(Br)cc2)=CC1=O
- inhibition in vivo at 25 mg/kg [6]: 36%

SMILES: CC1(C)OC(/C=C/c2ccccn2)=CC1=O
- ED50 [1]: 10 mg/kg
- ED50 [2]: 40 mg/kg
- inhibition in vivo at 40 mg/kg [11]: 77%
- inhibition in vivo at 111 mg/kg [12]: 72%
- Inhibition [7]: 67%
- Inhibition [4]: 76%

SMILES: CC1(c2ccc(F)cc2)OC(/C=C/c2ccsc2)=CC1=O (configuration not stated)
- inhibition in vivo at 10 mg/kg [8]: 22%

SMILES: Cn1cccc1/C=C/C1=CC(=O)C(C)(C)O1
- inhibition in vivo at 10 mg/kg [8]: 32%

SMILES: CC1(C)OC(/C=C/C=C/c2ccc(Cl)cc2)=CC1=O
- inhibition in vivo at 10 mg/kg [8]: 33%

SMILES: CC1(C)OC(/C=C/c2ccc(Cl)cc2)=CC1=O
- ED50 [2]: 40 mg/kg
- Inhibition [7]: 51%

SMILES: CC1(C)OC(/C=C/c2cnccn2)=CC1=O
- inhibition in vivo at 10 mg/kg [8]: 56%

SMILES: CC1(c2ccccc2)OC(/C=C/c2ccc(C#N)cc2)=CC1=O (configuration not stated)
- inhibition in vivo at 10 mg/kg [8]: 4%

SMILES: CC1(C)OC(c2ccc(C(F)(F)F)cc2)=CC1=O
- inhibition in vivo at 25 mg/kg [6]: 39%

SMILES: CC1(C)OC(/C=C/c2ccc(Cl)cc2Cl)=CC1=O
- inhibition in vivo at 25 mg/kg [6]: 20%

SMILES: CC1(C)OC(/C=C/c2cccnc2)=CC1=O
- ED50 [1]: 9 mg/kg
- ED50 [2]: 40 mg/kg
- Inhibition [7]: 43%
- Inhibition [4]: 40%
- Inhibition [13]: 60%

SMILES: CC1(C)OC(/C=C/c2ccc(F)c(F)c2)=CC1=O
- Inhibition [14]: 47%

SMILES: CC1(C)OC(/C=C/c2ccc(F)cc2F)=CC1=O
- ED50 [1]: 11 mg/kg
- ED50 [2]: 100 mg/kg
- Inhibition [7]: 42%

SMILES: CC1(c2ccc(F)cc2)OC(/C=C/c2ccccn2)=CC1=O (configuration not stated)
- ED50 [1]: 3.5 mg/kg

SMILES: CC1(C)OC(/C=C/c2ccc3ccccc3c2)=CC1=O
- inhibition in vivo at 25 mg/kg [6]: 43%

SMILES: CC1(c2ccccc2)OC(/C=C/c2ccncc2)=CC1=O (configuration not stated)
- ED50 [1]: 6 mg/kg
- ED50 [2]: 24 mg/kg
- Inhibition [7]: 31%

SMILES: CC1(C)OC(/C=C/c2cccc(C#N)c2)=CC1=O
- inhibition in vivo at 10 mg/kg [8]: 68%

SMILES: CC1(C)OC(/C=C/c2cccs2)=CC1=O
- inhibition in vivo at 25 mg/kg [15]: 1%

SMILES: CC1(C)OC(/C=C/c2ccc(S(C)(=O)=O)cc2)=CC1=O
- inhibition in vivo at 25 mg/kg [6]: 56%

SMILES: CC1(C)OC(/C=C/c2ccc(F)cc2)=CC1=O
- ED50 [1]: 11 mg/kg
- ED50 [2]: 50 mg/kg
- Inhibition [7]: 61%
- Inhibition [4]: 25%
- Inhibition [13]: 50%

SMILES: CC1(C)OC(c2ccc(Cl)cc2)=CC1=O
- inhibition in vivo at 25 mg/kg [6]: 29%

SMILES: CC1(C)OC(/C=C/c2cc(Cl)cc(Cl)c2)=CC1=O
- inhibition in vivo at 25 mg/kg [6]: 63%

SMILES: CC1(c2ccc(F)cc2)OC(/C=C/c2ccc(C#N)cc2)=CC1=O (configuration not stated)
- inhibition in vivo at 10 mg/kg [8]: 1%

SMILES: CC1(c2ccccc2)OC(/C=C/c2ccsc2)=CC1=O (configuration not stated)
- inhibition in vivo at 10 mg/kg [8]: 0%

SMILES: CC1(C)OC(/C=C/c2ccccc2)=CC1=O
- ED50 [1]: 17 mg/kg

SMILES: CC1(C)OC(/C=C/c2ccnc3ccccc23)=CC1=O
- ED50 [1]: 2.5 mg/kg

SMILES: CC1(C)OC(/C=C/c2ccc(Cl)c(Cl)c2)=CC1=O
- inhibition in vivo at 25 mg/kg [6]: 45%

SMILES: C/C(=C\c1ccccc1)C1=CC(=O)C(C)(C)O1
- inhibition in vivo at 10 mg/kg [8]: 0%

SMILES: CC1(C)OC(c2ccccc2)=CC1=O
- ED50 [1]: 19 mg/kg

SMILES: CC1(C)OC(/C=C/c2ccncc2)=CC1=O
- ED50 [1]: 4 mg/kg
- ED50 [2]: 20 mg/kg
- Inhibition [13]: 46%

SMILES: COc1ccc(C2=CC(=O)C(C)(C)O2)cc1
- Inhibition [14]: 30%

SMILES: CC1(C)OC(/C=C/c2ccc(Br)cc2)=CC1=O
- ED50 [1]: 18 mg/kg

SMILES: CC(=O)c1ccc2c(c1)C(=O)C1(CC1)O2 [SPIZOFURONE]
- ED50 [1]: 10 mg/kg
- ED50 [2]: 100 mg/kg
- Inhibition [16]: 78%
- Inhibition [17]: 95%
- Inhibition [7]: 72%
- Inhibition [13]: 44%
- Inhibition [18]: 0%
